Results as given in ChEMBL document CHEMBL4425103, “Diving into the Water: Inducible Binding Conformations for BRD4, TAF1(2), BRD9, and CECR2 Bromodomains” (J Med Chem, 2016).

Experiments:
Peregrin = target: T1, Peregrin (Homo sapiens, UniProt P55201); assay: Displacement of biotinylated JQ1 analog from recombinant His-tagged BRPF1 (unknown origin) incubated for 10 mins by TR-FRET assay
T1 sequence (P55201 whole entry): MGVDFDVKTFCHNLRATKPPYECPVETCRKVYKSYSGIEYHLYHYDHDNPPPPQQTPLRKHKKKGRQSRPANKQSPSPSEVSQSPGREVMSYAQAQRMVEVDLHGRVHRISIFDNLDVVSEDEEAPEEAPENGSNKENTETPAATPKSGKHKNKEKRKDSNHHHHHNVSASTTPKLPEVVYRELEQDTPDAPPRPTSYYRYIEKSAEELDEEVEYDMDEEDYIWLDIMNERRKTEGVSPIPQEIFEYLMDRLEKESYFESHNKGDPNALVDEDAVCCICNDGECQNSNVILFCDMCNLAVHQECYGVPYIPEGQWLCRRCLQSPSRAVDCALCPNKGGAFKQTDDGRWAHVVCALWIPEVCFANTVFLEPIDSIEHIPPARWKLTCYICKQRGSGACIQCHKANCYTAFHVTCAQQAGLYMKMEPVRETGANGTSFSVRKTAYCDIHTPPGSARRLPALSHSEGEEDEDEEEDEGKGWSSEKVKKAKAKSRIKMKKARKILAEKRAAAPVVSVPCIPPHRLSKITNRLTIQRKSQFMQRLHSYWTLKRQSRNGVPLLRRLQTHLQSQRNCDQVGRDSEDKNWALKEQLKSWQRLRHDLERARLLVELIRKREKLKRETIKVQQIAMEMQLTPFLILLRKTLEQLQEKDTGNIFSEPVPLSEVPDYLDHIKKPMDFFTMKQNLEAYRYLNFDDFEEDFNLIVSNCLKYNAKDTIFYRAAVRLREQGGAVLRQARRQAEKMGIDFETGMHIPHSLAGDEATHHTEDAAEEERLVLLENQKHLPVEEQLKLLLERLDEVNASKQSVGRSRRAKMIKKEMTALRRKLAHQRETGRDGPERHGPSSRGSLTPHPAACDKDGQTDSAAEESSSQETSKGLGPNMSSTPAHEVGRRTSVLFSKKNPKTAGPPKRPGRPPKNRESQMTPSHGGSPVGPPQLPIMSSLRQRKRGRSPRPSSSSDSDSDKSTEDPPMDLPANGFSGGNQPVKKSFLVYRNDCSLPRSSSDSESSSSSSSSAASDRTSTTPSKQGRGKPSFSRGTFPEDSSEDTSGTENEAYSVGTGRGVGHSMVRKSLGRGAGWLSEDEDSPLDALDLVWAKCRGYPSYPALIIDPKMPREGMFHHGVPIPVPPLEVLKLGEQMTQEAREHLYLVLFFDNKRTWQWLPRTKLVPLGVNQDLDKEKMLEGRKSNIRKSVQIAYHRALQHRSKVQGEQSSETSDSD
In short: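 Bromodomain, then biotinylated ligand, each added with 10 min incubation. Anti-His europium (0.2 nM) plus streptavidin-APC followed for 40 min. 10-point titrations in duplicate, at least 2 independent runs.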

[1] = target: T2, Bromodomain-containing protein 4 (Homo sapiens, UniProt O60885); assay: Inhibition of recombinant His-tagged BRD4 bromodomain1 (unknown origin) using biotinylated ligand incubated for 10 mins by TR-FRET assay
[2] = target: T2, Bromodomain-containing protein 4; assay: Inhibition of recombinant His-tagged BRD4 bromodomain2 (unknown origin) using biotinylated ligand incubated for 10 mins by TR-FRET assay
CREB-binding protein = CREB-binding protein (Homo sapiens, UniProt Q92793); assay: Displacement of biotinylated JQ1 analog from recombinant His-tagged CBP (unknown origin) incubated for 10 mins by TR-FRET assay
CREB-binding protein, sequence (Q92793 whole entry): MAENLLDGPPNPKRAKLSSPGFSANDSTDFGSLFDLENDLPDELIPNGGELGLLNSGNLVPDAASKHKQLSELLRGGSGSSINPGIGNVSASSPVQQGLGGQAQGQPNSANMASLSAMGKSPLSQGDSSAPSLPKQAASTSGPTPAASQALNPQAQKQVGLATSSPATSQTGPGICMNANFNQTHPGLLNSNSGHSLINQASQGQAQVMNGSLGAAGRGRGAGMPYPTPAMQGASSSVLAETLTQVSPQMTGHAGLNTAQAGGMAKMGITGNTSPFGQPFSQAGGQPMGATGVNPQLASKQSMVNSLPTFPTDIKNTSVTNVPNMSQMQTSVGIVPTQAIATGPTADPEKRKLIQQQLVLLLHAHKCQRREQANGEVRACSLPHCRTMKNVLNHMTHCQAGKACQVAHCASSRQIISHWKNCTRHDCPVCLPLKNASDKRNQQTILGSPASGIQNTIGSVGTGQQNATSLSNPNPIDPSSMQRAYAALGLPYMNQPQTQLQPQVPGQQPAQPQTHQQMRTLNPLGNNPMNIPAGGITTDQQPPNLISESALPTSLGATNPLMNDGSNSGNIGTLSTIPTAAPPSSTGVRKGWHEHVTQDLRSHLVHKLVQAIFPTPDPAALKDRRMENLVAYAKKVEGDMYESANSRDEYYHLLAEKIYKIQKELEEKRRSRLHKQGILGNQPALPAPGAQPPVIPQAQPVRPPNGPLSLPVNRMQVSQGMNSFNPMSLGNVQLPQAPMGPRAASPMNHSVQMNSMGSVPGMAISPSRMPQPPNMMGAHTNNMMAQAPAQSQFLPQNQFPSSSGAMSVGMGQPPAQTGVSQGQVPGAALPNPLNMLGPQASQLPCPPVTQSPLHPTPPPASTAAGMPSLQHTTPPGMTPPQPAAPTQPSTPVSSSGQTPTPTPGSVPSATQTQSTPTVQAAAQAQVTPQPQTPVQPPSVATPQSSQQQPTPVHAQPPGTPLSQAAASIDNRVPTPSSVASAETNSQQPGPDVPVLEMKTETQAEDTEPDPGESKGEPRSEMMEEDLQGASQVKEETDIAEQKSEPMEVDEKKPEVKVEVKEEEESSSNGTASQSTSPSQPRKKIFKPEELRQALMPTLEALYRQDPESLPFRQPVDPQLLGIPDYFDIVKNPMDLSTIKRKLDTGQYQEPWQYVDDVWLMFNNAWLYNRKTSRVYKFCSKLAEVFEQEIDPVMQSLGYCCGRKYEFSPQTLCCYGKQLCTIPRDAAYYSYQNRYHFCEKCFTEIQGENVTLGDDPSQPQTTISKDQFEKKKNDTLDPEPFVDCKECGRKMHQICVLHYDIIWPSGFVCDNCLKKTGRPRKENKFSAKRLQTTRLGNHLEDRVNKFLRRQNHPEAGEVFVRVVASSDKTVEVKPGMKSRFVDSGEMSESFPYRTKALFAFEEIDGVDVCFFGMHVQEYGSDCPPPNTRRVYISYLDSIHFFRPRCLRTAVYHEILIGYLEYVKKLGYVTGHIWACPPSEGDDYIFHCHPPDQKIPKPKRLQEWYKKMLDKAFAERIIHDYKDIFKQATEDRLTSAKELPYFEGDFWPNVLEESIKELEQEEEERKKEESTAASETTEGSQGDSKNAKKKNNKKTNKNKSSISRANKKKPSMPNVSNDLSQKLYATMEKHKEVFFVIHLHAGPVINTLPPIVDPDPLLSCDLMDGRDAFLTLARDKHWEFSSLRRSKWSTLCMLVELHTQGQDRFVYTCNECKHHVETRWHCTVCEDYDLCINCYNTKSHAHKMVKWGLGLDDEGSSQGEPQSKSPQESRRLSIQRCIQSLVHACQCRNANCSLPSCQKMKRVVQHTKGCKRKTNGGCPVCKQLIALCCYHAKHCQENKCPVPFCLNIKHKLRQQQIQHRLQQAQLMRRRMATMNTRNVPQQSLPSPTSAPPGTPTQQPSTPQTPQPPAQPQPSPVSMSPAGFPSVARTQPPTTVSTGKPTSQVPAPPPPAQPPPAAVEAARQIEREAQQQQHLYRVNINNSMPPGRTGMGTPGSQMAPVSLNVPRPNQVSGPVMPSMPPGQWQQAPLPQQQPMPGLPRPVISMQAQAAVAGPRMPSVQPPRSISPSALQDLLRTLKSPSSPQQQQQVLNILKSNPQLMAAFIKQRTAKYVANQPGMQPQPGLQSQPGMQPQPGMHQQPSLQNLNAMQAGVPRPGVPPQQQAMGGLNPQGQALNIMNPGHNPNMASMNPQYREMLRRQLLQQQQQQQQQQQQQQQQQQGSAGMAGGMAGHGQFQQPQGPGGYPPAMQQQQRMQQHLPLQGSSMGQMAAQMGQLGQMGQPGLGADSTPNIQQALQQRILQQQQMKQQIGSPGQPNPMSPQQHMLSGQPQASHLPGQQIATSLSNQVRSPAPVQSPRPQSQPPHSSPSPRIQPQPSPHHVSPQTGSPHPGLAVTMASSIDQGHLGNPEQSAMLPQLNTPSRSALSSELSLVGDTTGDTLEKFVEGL

[3] = target: T3, Bromodomain-containing protein 9 (Homo sapiens, UniProt Q9H8M2); assay: Displacement of biotinylated JQ1 analog from recombinant His-tagged BRD9 (unknown origin) incubated for 10 mins by TR-FRET assay
T3 sequence (Q9H8M2 whole entry): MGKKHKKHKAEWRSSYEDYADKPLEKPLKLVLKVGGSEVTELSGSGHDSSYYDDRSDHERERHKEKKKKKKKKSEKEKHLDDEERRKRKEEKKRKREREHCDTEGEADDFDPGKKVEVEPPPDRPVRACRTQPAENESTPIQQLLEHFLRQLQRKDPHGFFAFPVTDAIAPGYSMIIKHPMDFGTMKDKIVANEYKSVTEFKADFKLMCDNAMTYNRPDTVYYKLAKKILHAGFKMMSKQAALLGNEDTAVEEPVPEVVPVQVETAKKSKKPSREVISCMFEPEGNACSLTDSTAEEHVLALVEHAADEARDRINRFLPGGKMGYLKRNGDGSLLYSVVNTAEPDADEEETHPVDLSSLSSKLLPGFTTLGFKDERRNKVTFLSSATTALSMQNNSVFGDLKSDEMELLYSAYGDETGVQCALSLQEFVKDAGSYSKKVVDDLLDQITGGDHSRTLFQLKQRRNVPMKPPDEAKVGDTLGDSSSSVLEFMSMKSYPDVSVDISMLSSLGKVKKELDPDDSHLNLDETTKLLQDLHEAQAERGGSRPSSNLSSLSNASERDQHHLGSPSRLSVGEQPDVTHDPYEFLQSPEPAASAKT

[4] = target: T4, Transcription initiation factor TFIID subunit 1 (Homo sapiens, UniProt P21675); assay: Inhibition of recombinant His-tagged TAF1 isoform-1 (unknown origin) using biotinylated ligand incubated for 10 mins by TR-FRET assay
T4 sequence (P21675 whole entry, canonical isoform): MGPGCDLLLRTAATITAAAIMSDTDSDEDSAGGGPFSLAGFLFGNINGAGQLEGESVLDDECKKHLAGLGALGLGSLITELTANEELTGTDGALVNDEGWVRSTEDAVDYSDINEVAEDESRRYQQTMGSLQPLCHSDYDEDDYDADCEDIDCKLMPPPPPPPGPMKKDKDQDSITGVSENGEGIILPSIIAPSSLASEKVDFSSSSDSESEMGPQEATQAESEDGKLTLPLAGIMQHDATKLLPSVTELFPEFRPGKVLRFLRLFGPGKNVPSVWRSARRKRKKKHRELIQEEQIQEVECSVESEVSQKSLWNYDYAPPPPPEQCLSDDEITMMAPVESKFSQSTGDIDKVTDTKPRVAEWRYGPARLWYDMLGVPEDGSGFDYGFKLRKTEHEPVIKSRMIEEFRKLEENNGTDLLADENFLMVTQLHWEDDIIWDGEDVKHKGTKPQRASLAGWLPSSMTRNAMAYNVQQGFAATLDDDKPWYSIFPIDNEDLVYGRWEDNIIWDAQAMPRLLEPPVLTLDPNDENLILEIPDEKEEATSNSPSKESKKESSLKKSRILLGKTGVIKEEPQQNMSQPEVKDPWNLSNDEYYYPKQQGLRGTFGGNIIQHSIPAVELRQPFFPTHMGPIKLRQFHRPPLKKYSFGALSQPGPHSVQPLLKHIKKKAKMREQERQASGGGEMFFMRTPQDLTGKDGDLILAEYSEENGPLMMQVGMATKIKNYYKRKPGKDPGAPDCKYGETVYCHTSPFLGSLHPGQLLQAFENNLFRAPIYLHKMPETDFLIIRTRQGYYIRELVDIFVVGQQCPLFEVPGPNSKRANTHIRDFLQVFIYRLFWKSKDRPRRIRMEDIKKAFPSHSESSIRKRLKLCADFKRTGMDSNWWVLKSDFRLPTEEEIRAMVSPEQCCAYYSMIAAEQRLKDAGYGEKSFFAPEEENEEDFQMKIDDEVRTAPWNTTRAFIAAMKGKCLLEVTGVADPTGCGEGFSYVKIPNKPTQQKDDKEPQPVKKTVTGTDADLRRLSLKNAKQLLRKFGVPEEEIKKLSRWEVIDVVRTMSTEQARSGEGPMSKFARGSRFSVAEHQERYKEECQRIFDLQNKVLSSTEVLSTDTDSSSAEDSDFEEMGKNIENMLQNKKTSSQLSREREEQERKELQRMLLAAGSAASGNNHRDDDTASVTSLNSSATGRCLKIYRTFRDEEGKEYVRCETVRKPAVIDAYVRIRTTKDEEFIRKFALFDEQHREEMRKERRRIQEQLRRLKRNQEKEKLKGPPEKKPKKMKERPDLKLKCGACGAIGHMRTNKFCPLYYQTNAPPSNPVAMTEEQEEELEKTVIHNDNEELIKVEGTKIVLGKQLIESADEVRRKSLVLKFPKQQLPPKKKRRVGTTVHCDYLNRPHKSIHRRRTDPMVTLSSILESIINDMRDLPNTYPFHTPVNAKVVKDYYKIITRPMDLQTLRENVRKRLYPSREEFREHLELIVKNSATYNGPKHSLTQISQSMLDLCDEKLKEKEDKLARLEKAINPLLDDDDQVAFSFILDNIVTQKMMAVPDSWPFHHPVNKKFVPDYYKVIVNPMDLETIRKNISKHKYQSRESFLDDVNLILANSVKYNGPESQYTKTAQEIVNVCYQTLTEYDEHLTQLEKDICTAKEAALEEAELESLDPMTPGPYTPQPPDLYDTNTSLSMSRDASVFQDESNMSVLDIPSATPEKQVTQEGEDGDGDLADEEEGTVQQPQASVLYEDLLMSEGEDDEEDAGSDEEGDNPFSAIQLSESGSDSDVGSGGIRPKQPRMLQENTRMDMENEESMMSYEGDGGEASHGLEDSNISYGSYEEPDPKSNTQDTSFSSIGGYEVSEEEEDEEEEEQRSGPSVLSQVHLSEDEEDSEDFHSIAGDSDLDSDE

[5] = target: T4, Transcription initiation factor TFIID subunit 1; assay: Inhibition of recombinant His-tagged TAF1 isoform-2 (unknown origin) using biotinylated ligand incubated for 10 mins by TR-FRET assay
[6] = target: Chromatin remodeling regulator CECR2 (Homo sapiens, UniProt Q9BXF3); assay: Inhibition of recombinant His-tagged CECR2 (unknown origin) using biotinylated ligand incubated for 10 mins by TR-FRET assay

IC50 (Peregrin) [µM]	IC50 [1] [µM]	IC50 [2] [µM]	IC50 (CREB-binding protein) [µM]	IC50 [3] [µM]	IC50 [4] [µM]	IC50 [5] [µM]	IC50 [6] [µM]	SMILES
> 20	–	–	–	–	–	–	–	C/C=C/Cn1cc(-c2cccc(C(=O)N(C)C)c2)c2cc[nH]c2c1=O
> 20	–	–	–	–	–	–	–	C=CCCn1cc(-c2cccc(C(=O)N(C)C)c2)c2cc[nH]c2c1=O
53.8	18.4	7.5	11.8	13.7	38.9	23.7	42.8	Cn1ccc2cc[nH]c2c1=O
